Experimental data as given in ChEMBL document CHEMBL1139692, “Optimization of pyrimidinyl- and triazinyl-amines as non-nucleoside inhibitors of HIV-1 reverse transcriptase” (Bioorg Med Chem Lett, 2006).

What was measured:
[1] = Cytotoxicity against MT2 cells; format: cell-based; conditions: human
Method in brief: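 Growth of MT-2 cells was measured by MTT colorimetric read-out, run at the same time as the anti-HIV-1 IIIB protection assay.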

[2] = system: Human immunodeficiency virus 1; test: Antiviral activity against HIV1 3B in MT2 cells; format: functional, organism-based; conditions: Human immunodeficiency virus 1, 3B
Method in brief: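 HIV-1 IIIB infection of human MT-2 T-cells. Protection was read by MTT colorimetric assay. Curves used triplicate samples at each concentration.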

[3] = Ratio of CC50 for MT cells/EC50 for HIV1; format: functional

In the case of `COc1ncnc(Nc2ccc(Cl)c(OCC=C(C)C)c2)n1`, the CC50 [1] is reported as 18000 nM and the EC50 [2] is reported as 31 nM.
`CCc1ccnc(Nc2ccc(Cl)c(OCC=C(C)C)c2)n1` showed a CC50 [1] of 330 nM and an EC50 [2] of 16 nM.
In the case of `CC(C)=CCOc1cc(Nc2nc(C)nc(Cl)n2)ccc1Cl`, the CC50 [1] is reported as 40000 nM and the EC50 [2] is reported as 12000 nM.
In the case of `COc1cc(OC)nc(Nc2ccc(C#N)c(OCC=C(C)C)c2)n1`, the CC50 [1] is reported as 810 nM and the EC50 [2] is reported as 160 nM.
For `Clc1ccc(Nc2ncccn2)cc1Oc1ccccc1`, the CC50 [1] was 30000 nM and the EC50 [2] was 13000 nM.
`CC(C)=CCOc1cc(Nc2ncnc(N)n2)ccc1Cl` gave a CC50 [1] of 48000 nM and an EC50 [2] of 390 nM.
`CNc1ncnc(Nc2ccc(Cl)c(OCC=C(C)C)c2)n1` gave a CC50 [1] of 3100 nM and an EC50 [2] of 31 nM.
`CC(C)=CCOc1cc(Nc2nccc(N)n2)ccc1Cl` showed a CC50 [1] of 500 nM and an EC50 [2] of 75 nM.
For `CC(C)=CCOc1cc(Nc2ncnc(N)n2)ccc1C#N`, the CC50 [1] was 200 nM and the EC50 [2] was 15 nM.
For `O=C1Nc2ccc(Cl)cc2[C@@](C#CC2CC2)(C(F)(F)F)O1` [EFAVIRENZ], the CC50 [1] was > 100 nM.
In the case of `COc1ccnc(Nc2ccc(C#N)c(OCC=C(C)C)c2)n1`, the EC50 [2] is reported as 2 nM.
In the case of `COc1ccnc(Nc2ccc(Cl)c(Oc3ccc(C)cc3)c2)n1`, the CC50 [1] is reported as > 100000 nM and the EC50 [2] is reported as 10000 nM.
For `CC(C)=CCOc1cc(Nc2nccc(CO)n2)ccc1Cl`, the CC50 [1] was 220 nM.
`COc1cc(N)nc(Nc2ccc(Cl)c(OCC=C(C)C)c2)n1` showed a CC50 [1] of 19000 nM and an EC50 [2] of 3000 nM.
For `COc1ccnc(Nc2ccc(Cl)c(Oc3cccc(C)c3)c2)n1`, the CC50 [1] was 18000 nM and the EC50 [2] was 540 nM.
`COc1ccnc(Nc2ccc(Cl)c(Oc3ccccc3)c2)n1` showed a CC50 [1] of 38000 nM and an EC50 [2] of 2500 nM.
Work on `COc1nc(Nc2ccc(Cl)c(OCC=C(C)C)c2)nc(OC)n1` yielded a CC50 [1] of 20000 nM and an EC50 [2] of 290 nM.
Molecule `COc1ccnc(Nc2ccc(Cl)c(Sc3ccccc3)c2)n1` has a CC50 [1] of 21000 nM and an EC50 [2] of 320 nM.
Molecule `C/C=C/COc1cc(Nc2ncccn2)ccc1Cl` has a CC50 [1] of 31000 nM and an EC50 [2] of 2300 nM.
For `CSc1ncnc(Nc2ccc(C#N)c(OCC=C(C)C)c2)n1`, the CC50 [1] was 8400 nM, the “Ratio CC50/EC50” value [3] was >1000 and the EC50 [2] was 5 nM.
Work on `COc1nc(C)nc(Nc2ccc(Cl)c(OCC=C(C)C)c2)n1` yielded a CC50 [1] of 12000 nM and an EC50 [2] of 100 nM.
In the case of `CC(C)=CCOc1cc(Nc2ncnc(Cl)n2)ccc1Cl`, the CC50 [1] is reported as 45000 nM.
For `COc1nc(Cl)nc(Nc2ccc(Cl)c(OCC=C(C)C)c2)n1`, the CC50 [1] was 26000 nM.
`C/C=C/COc1cc(Nc2nccc(OC)n2)ccc1Cl` gave a CC50 [1] of 17000 nM and an EC50 [2] of 89 nM.
With `CNc1ccnc(Nc2ccc(Cl)c(OCC=C(C)C)c2)n1` the CC50 [1] was 690 nM and the EC50 [2] was 6 nM.
For `COc1nc(Nc2ccc(C#N)c(OCC=C(C)C)c2)nc(OC)n1`, the CC50 [1] was > 100000 nM, the “Ratio CC50/EC50” value [3] was >1000 and the EC50 [2] was 22 nM.
`COc1cc(OC)nc(Nc2ccc(Cl)c(OCC=C(C)C)c2)n1` showed a CC50 [1] of 28000 nM and an EC50 [2] of 250 nM.
Molecule `CSc1ccnc(Nc2ccc(Cl)c(OCC=C(C)C)c2)n1` has a CC50 [1] of 2800 nM and an EC50 [2] of 18 nM.
`CCOc1ccnc(Nc2ccc(Cl)c(OCC=C(C)C)c2)n1` gave a CC50 [1] of 19000 nM and an EC50 [2] of 41 nM.
Molecule `CC(C)=CCOc1cc(Nc2ncccn2)ccc1C#N` has a CC50 [1] of 36 nM and an EC50 [2] of 17 nM.
In the case of `COc1ccnc(Nc2ccc(Cl)c(Oc3ccccc3C)c2)n1`, the CC50 [1] is reported as 13000 nM.
In the case of `Cc1ccnc2c1NC(=O)c1cccnc1N2C1CC1` [NEVIRAPINE], the CC50 [1] is reported as > 10000 nM.
Work on `CC(C)=CCOc1cc(Nc2nccc(C)n2)ccc1Cl` yielded a CC50 [1] of 150 nM and an EC50 [2] of 39 nM.
For `CNc1ccnc(Nc2ccc(C#N)c(OCC=C(C)C)c2)n1`, the CC50 [1] was 22 nM and the EC50 [2] was 5 nM.
Work on `CC(C)=CCOc1cc(Nc2ncccn2)ccc1Cl` yielded a CC50 [1] of 2500 nM and an EC50 [2] of 200 nM.
`COc1ccnc(Nc2ccc(Cl)c(OCC=C(C)C)c2)n1` showed a CC50 [1] of 9000 nM and an EC50 [2] of 10 nM.
For `COc1nc(N)nc(Nc2ccc(C#N)c(OCC=C(C)C)c2)n1`, the CC50 [1] was 110 nM and the EC50 [2] was 9 nM.
In the case of `CC(C)=CCOc1cc(Nc2ncnc(Cl)n2)ccc1C#N`, the CC50 [1] is reported as > 100000 nM and the EC50 [2] is reported as 310 nM.
For `COCc1ccnc(Nc2ccc(Cl)c(OCC=C(C)C)c2)n1`, the CC50 [1] was > 25000 nM.
In the case of `Cc1cc(C#N)cc(C)c1Oc1nc(Nc2ccc(C#N)cc2)nc(N)c1Br` [ETRAVIRINE], the CC50 [1] is reported as > 1000 nM.
